PostGolgi yeast = growth inhibition of a yeast mutant, post-Golgi transport screen; 98,000 tested, 0.9% active; inhibition, % at 10 µM; post-Golgi transport phenotypic cell assay;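 also: yeast cells grown in 1536-well plates; yeast grown about 18 h at 30C before absorbance read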
Ecoli WT expand = blocks growth of wild type E. coli BW25113 | growth inhibition, % at 100 µM | 98,000 tested, 0.15% active | OD600 absorbance;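 active = growth inhibition above about 50% at one test dose, limit read from the data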;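 also: growth measured after 20 h incubation at 37 °C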
Ecoli tolC = blocks growth of E. coli BW25113 tolC mutant; OD615; growth inhibition, % at 10 µM (by protocol); 65,000 tested, 2.2% active; AID 573;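 active = growth inhibition at or above a cutoff equal to the mean over every tested compound plus 3 SD, cut at about 60% in these data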;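 also: growth measured after 20 h incubation at 37 °C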
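Test system: tolC-deleted E. coli BW25113 | Medium: LB with kanamycin 50 µg/mL | Compound dosing: Single concentration, 10 µM final per compound | Schedule: 37 °C, 20 h exposure | Measured by: OD at 615 nm | Evaluation: Percent growth inhibition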
PostGolgi ctrl = growth of the yeast control strain, post-Golgi counter-screen | AID 738 | inhibition, % at 10 µM | 98,000 tested, 5% active | efflux-deficient yeast background strain, growth absorbance A615, 16 h
Her2 expr inh = Her2 kinase expression inhibition. HER2 level % of control, % at 10 µM. 65,000 tested, 0.69% active. AID 645. SKBR-3 HER2 protein level, AlphaScreen, 18-24 h; stronger effect = lower value;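 active = HER2 level under 5% of the carrier-only control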;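 also: 100% = DMSO carrier and 0% = 500 nM PU-H71 HSP90 inhibitor; lower value means stronger loss of Her2 protein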
Target sequence (P04626 whole entry, looked up): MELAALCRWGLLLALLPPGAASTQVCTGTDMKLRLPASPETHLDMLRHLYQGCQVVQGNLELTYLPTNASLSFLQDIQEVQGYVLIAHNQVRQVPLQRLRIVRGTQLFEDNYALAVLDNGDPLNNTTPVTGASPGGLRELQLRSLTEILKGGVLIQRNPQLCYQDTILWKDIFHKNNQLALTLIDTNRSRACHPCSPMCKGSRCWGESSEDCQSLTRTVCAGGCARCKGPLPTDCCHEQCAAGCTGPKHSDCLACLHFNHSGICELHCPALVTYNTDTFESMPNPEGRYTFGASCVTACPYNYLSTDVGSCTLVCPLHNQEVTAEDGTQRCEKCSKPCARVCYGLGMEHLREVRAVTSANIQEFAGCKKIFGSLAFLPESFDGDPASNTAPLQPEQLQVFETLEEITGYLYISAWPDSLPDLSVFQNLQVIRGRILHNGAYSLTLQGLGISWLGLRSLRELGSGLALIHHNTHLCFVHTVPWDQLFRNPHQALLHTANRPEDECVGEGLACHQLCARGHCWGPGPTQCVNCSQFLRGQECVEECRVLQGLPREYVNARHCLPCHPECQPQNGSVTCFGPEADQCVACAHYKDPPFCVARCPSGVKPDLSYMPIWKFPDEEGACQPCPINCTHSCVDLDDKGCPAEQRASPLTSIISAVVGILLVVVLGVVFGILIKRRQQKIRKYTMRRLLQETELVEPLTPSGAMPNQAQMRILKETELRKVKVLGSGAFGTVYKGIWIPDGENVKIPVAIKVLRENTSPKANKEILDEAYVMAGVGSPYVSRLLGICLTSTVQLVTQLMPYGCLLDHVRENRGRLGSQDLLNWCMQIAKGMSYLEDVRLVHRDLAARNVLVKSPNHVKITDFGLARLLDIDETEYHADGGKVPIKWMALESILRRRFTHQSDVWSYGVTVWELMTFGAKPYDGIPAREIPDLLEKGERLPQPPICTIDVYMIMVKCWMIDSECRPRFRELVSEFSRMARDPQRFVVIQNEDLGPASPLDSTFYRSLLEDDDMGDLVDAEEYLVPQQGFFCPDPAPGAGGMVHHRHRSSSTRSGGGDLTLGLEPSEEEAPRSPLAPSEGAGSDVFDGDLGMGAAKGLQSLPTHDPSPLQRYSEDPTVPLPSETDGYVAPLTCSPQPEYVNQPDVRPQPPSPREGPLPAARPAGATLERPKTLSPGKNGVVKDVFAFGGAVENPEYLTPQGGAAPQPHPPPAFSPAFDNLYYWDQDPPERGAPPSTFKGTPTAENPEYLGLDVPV
An asterisk follows results filed as active; x = no result shown. Hits are enriched below; roughly 6.6% of the tested compounds scored in any of these assays. Rule as the data show it, unless noted: active = inhibition above about 30%; inactive = the rest.

SMILES	PostGolgi yeast	Ecoli WT expand	Ecoli tolC	PostGolgi ctrl	Her2 expr inh
Cn1c(NCCCO)nc2c(c1=O)C1(CCCCC1)Cc1ccccc1-2	7.8	-3.0	56.2	36.0*	75.2
CC(C)N(Cc1nc(-c2ccccc2)no1)C(=O)CN(C)S(=O)(=O)c1ccccc1	-10.2	-3.0	-1.0	33.7*	68.5
CCOC(=O)N1CCC(NC(=O)C2CCN(S(=O)(=O)c3cccc4cccnc34)CC2)CC1	1.8	-12.0	-21.4	5.0	116.8
CCCCCNC(=O)c1ccccc1SC	-3.0	4.0	x	-4.1	x
Cc1ccc(NC(=O)CSC2=C(C#N)C(c3ccco3)C3=C(CC(C)(C)CC3=O)N2)cc1 (configuration not stated)	3.4	-13.0	69.1*	13.5	109.0
COc1ccc(/C=C\C(=O)c2c(O)ccc3c(C)cc(=O)oc23)cc1OC	-2.8	2.0	x	27.8	x
CSc1ncc(Cl)c(C(=O)C(C#N)c2nc3c(C)cc(C)cc3c(=O)[nH]2)n1 (configuration not stated)	-2.1	-11.0	95.9*	21.9	81.2
COc1cccc(N2CCN(c3c(C#N)c(C(F)(F)F)nn3C)CC2)c1	1.3	-2.0	x	50.7*	x
CCCNC(=O)NC(=O)COC(=O)c1ccc(OC)c(S(=O)(=O)N2CCCc3ccccc32)c1	-6.8	-11.0	50.4	16.7	85.9
CCOC(=O)c1oc2ccc(S(=O)(=O)Nc3ccc4c(c3)n(C)c(=O)n4C)cc2c1C	-2.0	3.0	40.7	6.5	79.0
Cc1cccc(N(CC(=O)NCC2CCCO2)C(=O)CCC(=O)Nc2cc(C)on2)c1 (configuration not stated)	-3.9	-13.0	6.8	12.4	103.7
CCOC(=O)CSc1nnc([C@@H](NC(=O)OC(C)(C)C)C(C)C)o1	7.5	4.0	-13.0	6.5	79.4
CCOC(=O)C1=C(C)Nc2nc(=S)[nH]n2C1c1ccc(Cl)cc1 (configuration not stated)	4.2	4.0	x	30.9*	x
CCOC(=O)C(NC(=O)Nc1ncccn1)(Oc1ccccc1)C(F)(F)F (configuration not stated)	-1.4	2.0	-26.7	32.2*	117.3
CCCC(=O)c1ccc(N2CCN(C(=O)c3ccc(Br)cc3)CC2)c(F)c1	7.7	-13.0	-4.9	-0.3	59.1
Cc1ccc(C)c(N2CCN(c3cc(C)nc4nnnn34)CC2)c1	x	x	-2.4	x	83.6
N/C(=N/O)c1nc(N2CCCC2)nc(N(c2ccccc2)c2ccccc2)n1	0.3	-12.0	72.1*	16.9	105.8
CCC(Sc1nc2cc3c(cc2c(=O)n1Cc1ccco1)OCO3)C(=O)Nc1ccccc1OC (configuration not stated)	-13.8	-4.0	8.6	26.3	20.2
COCCNC(=O)Cn1nc(C(F)(F)F)c(Cl)c1C	1.8	13.0	-2.5	4.7	98.1
CS(=O)(=O)Nc1ccc(C(=O)NCc2cccnc2)cc1	-0.5	0.0	-8.0	31.4*	89.6
CCCC(=O)Nc1ccc(-c2nc3cc(C)ccc3o2)cc1	2.0	-1.0	-4.2	30.2*	89.5
CCOc1ccc(-c2n[nH]c(C)c2Oc2ccccc2OC)c(O)c1	4.0	11.0	95.1*	5.4	86.4
CCCn1c(SCC(N)=O)nc2c(c1=O)C1(CCCC1)Cc1ccccc1-2	3.4	1.0	6.3	44.2*	72.3
CCc1nc(C)ccc1OCC(=O)NCCCN(C)C	8.3	6.0	-30.9	1.3	-28.1*
COc1ccc(-n2c(SCC(N)=O)nnc2-c2ccccc2F)cc1	-0.9	-9.0	-7.0	-0.7	91.3
SMILES	PostGolgi yeast	Ecoli WT expand	Ecoli tolC	PostGolgi ctrl	Her2 expr inh
Cc1ccc(NC(=O)C2C3C=CC4(CN(Cc5cccnc5)C(=O)C24)O3)cc1F (configuration not stated)	-4.7	1.0	-2.8	18.6	79.1
c1ccc(CN2CCN(c3nc(-c4ccccc4)nc(-n4ccnc4)n3)CC2)cc1	48.2*	-5.0	64.6*	77.4*	78.9
Cc1cnc(NC(=O)c2c(O)c3cccc4c3n(c2=O)CCC4)s1	8.9	-2.0	-10.0	-10.9	71.2
CCc1ccccc1NC(=O)/C(=C/c1ccco1)c1ccccc1	-2.2	-3.0	x	34.9*	x
Cc1nn2c(N3CCN(c4ccccn4)CC3)cc(C(C)C)nc2c1-c1ccccc1	40.5*	-11.0	-27.5	98.9*	94.9
Oc1ccccc1-c1cc(-c2cccc(F)c2)n[nH]1	-11.5	24.0	100.0*	20.5	48.7
Cc1cccc2cc(C#N)c(NCCCn3ccnc3)nc12	39.8*	16.0	53.7	8.6	102.1
O=C1CC(Sc2nnnn2C2CCCCC2)C(=O)N1c1ccccc1 (configuration not stated)	x	x	-7.1	x	-3.2*
CNC(=S)N1N=C(c2ccc(C)cc2)CC1c1ccc(Br)cc1 (configuration not stated)	-9.0	-18.0	x	34.6*	x
CCn1c(SCC(=O)Nc2nc(-c3ccccc3)cs2)nnc1-c1ccccc1O	3.4	-1.0	86.0*	41.8*	60.4
Cc1ccc(NC(=O)c2ccc(Cl)c(N3C(=O)C=CC3=O)c2)cc1	-6.6	9.0	x	3.9	x
CC(C)(C)NC(=O)C1Cc2ccccc2CN1C(=O)Nc1ccccc1Cl (configuration not stated)	1.2	1.0	x	9.5	x
O=C(c1ccco1)N(Cc1ccc([N+](=O)[O-])cc1)c1ccc(Br)cc1	0.5	-20.0	x	45.2*	x
COc1ccccc1-n1c(C)cc(C=O)c1C	0.2	-3.0	x	6.4	x
CCOC(=O)c1ccc(NC(=O)c2cn(-c3ccccc3)nc2-c2ccncc2)cc1	90.3*	-2.0	x	30.5*	x
O=C(c1ccc(C(=O)N2CCCc3ccccc32)s1)N1CCCc2ccccc21	105.4*	-14.0	x	100.3*	x
CCN1CCN(CCCNC(=O)c2cc3cc4ccc(OC)cc4nc3o2)CC1	12.5	0.0	-2.7	35.4*	84.5
CSc1ccc(-c2cc(=O)c3ccccc3o2)cc1	1.2	-12.0	61.3*	0.7	59.2
CCOc1cccc(-c2nc3cc(C)ccc3o2)c1	-15.5	0.0	100.0*	12.0	67.3
CCCOc1ccc2[nH]cc(C(=O)O)c(=O)c2c1	2.9	-7.0	-1.2	-8.3	90.1
O=c1cc(N2CCCCC2)c(-c2ccccc2)nn1Cc1c(Cl)cccc1Cl	-3.8	-14.0	x	45.5*	x
COC(=O)c1c(C(=O)OC)c(-c2ccc(Cl)c(Cl)c2)n2c1CCC2	1.3	-7.0	x	36.3*	x
CC(C)(CNC(=O)c1cccs1)CNC(=O)c1cccs1	2.6	-2.0	-0.3	10.1	102.0
Cc1ccc(N2C(=O)C(Cl)=C(Nc3c(C)n(C)n(-c4ccccc4)c3=O)C2=O)cc1	20.4	-12.0	-27.6	33.4*	86.1
CC1CN(c2nnnn2-c2ccccc2)CC(C)O1 (configuration not stated)	3.9	-5.0	-6.8	-1.7	112.7
Cc1cc(C)cc(N(C(C)C(=O)NCCC2=CCCCC2)S(C)(=O)=O)c1 (configuration not stated)	-8.0	-1.0	x	13.7	x
Nc1c(C(=O)NCc2ccc3c(c2)OCO3)c2nc3ccccc3nc2n1CCCN1CCOCC1	21.4	0.0	95.0*	15.0	3.8*
O=C(Nc1nc2ccccc2n1CCOc1ccc(Cl)cc1)c1ccco1	6.6	1.0	77.1*	48.8*	69.3
Cc1ccc(-c2nnc(SCC(=O)N3CC(C)CC(C)C3)o2)cc1C (configuration not stated)	2.4	-8.0	97.0*	14.6	85.0
